Published values gathered from unrelated publications.
Protocols differ between the studies behind these lines.
Target: Serine/threonine-protein kinase Nek11 (NEK11, Homo sapiens, UniProt Q8NG66)
One construct used (Q8NG66 1-645): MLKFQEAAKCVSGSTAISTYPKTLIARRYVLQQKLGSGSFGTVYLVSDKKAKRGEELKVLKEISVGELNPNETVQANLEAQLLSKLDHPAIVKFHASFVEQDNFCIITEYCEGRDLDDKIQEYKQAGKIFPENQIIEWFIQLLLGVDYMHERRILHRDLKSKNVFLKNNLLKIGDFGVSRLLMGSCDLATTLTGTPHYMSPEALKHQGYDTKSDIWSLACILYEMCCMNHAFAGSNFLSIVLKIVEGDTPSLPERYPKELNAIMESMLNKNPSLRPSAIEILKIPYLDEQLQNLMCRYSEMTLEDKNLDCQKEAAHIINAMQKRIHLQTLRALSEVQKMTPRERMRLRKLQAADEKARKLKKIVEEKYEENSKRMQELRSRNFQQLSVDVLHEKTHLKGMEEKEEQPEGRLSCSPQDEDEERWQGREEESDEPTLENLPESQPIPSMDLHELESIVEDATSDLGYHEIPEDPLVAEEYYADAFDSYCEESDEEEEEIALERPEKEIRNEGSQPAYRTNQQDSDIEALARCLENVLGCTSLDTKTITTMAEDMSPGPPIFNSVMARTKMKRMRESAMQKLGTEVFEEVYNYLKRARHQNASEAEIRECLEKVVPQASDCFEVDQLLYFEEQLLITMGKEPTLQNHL

| SMILES | observed | technique | tested at | remaining binding [%] |
| --- | --- | --- | --- | --- |
| N[C@@H]1CCN(c2nccc(-c3cnn4ncccc34)n2)C1 | binding |  | 1 µM | 100 |
| COc1ncc2cc3ccccc3nc2c1C#N | cell-free assay | competition with immobilised ligand | 5 µM | 60 |
| CN(CCCC(F)(F)F)c1nccc(-c2cnn3ncccc23)n1 | binding |  | 1 µM | 100 |
| c1cncc(-c2cccc(Nc3nccc(NC4CCCCC4)n3)c2)c1 | binding | competition with immobilised ligand | 10 µM | 100 |
| COc1ccnn2ncc(-c3ccnc(N(C)C)n3)c12 | binding |  | 1 µM | 100 |
| CS(=O)(=O)NCC[C@H](NC(=O)c1cncc2c1cnn2-c1ccc(F)cc1)c1ccnc(S(C)(=O)=O)c1 | cell-free assay | competition with immobilised ligand | 1 µM | 100 |
| O=C(c1ccc(Nc2ncc(Cl)c(-c3cc4ccccc4s3)n2)cc1)N1CCC(N2CCCC2)CC1 | binding | competition with immobilised ligand | 1 µM | 80 |
| COCCOc1nc(-c2ccc(Cl)nc2)nc2c1CN(C(=O)c1ncn3ccccc13)CC2 | cell-free assay | competition with immobilised ligand | 0.1 µM | 100 |
| COc1cnc(Nc2cccc(S(N)(=O)=O)c2)nc1N1CCN(c2ccccc2)C(=O)C1 | binding | competition with immobilised ligand | 1 µM | 90 |
| O=C(NCC1CCOCC1)c1n[nH]cc1NC(=O)c1c(F)cccc1F | binding | competition with immobilised ligand | 1 µM | 91 |
| Cn1nc(C(F)(F)F)cc1-c1cnc(N2CCc3cc(S(=O)(=O)Nc4c(F)cc(Cl)cc4F)cc(N4CCCC4=O)c32)nc1 | cell-free assay | competition with immobilised ligand | 1 µM | 78 |
| F[C@@H]1CCN(c2nccc(-c3cnn4ncccc34)n2)C1 | binding |  | 1 µM | 100 |
| COc1ccc2c(c1)O[C@@H](c1ccc(OC)c(OC)c1)C[C@H]2NC(=O)C1(c2ccc3c(c2)OC(F)(F)O3)CC1 | cell-free assay | competition with immobilised ligand | 1 µM | 83 |
| O=C(c1ccc(Nc2nccc(-c3cc4ccccc4s3)n2)cc1)N1CCC(N2CCCC2)CC1 | binding | competition with immobilised ligand | 1 µM | 78 |
| c1cnn2ncc(-c3ccnc(N4CCC45COC5)n3)c2c1 | binding |  | 1 µM | 89 |
| Cc1cc(-n2nc(Cc3cc(F)cc(C(F)(F)F)c3)nc2C)ccc1C(N)=O | cell-free assay | competition with immobilised ligand | 1 µM | 100 |
| C[C@@H]1CCN(c2nccc(-c3cnn4ncccc34)n2)C1 | binding |  | 1 µM | 90 |
| O=C(NCCCC1CCCCC1)c1ccc(CNC(=O)c2cnn(-c3ccccc3)c2C(F)(F)F)cc1 | cell-free assay | competition with immobilised ligand | 0.1 µM | 100 |
| Cc1cnc(Nc2ccc(C(=O)N3CCC(N4CCCC4)CC3)cc2)nc1-c1cc2ccccc2s1 | binding | competition with immobilised ligand | 1 µM | 64 |
| CCN1CCN(Cc2ccc(C(=O)Nc3ccc(C)c(Oc4ccc5c(c4)CC(=O)N5)c3)cc2C(F)(F)F)CC1 | binding | competition with immobilised ligand | 1 µM | 100 |
